From ChEMBL document CHEMBL4425098, “Thiolactomycin-Based Inhibitors of Bacterial β-Ketoacyl-ACP Synthases with in Vivo Activity” (J Med Chem, 2016)

Assay: Binding affinity to Mycobacterium tuberculosis FabB C171Q mutant expressed in Mycobacterium smegmatis MC2 155 by intrinsic tryptophan fluorescence quenching-based fluorimetric method
In short: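 Kd by quenching of intrinsic tryptophan fluorescence (excitation 280 nm, emission 337 nm). Inhibitor stocks in DMSO or buffer were titrated into 1 μM His-tag-purified enzyme in 50 mM Tris-HCl, 150 mM NaCl, 1 mM DTT, pH 8.5. mtFabB was expressed in M. smegmatis MC²155; saFabF was expressed in E. coli BL21(DE3) pLysS.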

| SMILES | Ki [µM] |
| --- | --- |
| C=C/C(C)=C/[C@@]1(C)SC(=O)C=C1OCC(=O)NCCNC(=O)OC(C)(C)C | > 200 |
| C=C/C(C)=C/[C@@]1(C)SC(=O)C(C)=C1O [THIOLACTOMYCIN] | 175 |
| C=C/C(C)=C/[C@@]1(C)SC(=O)C=C1OCC(=O)NCCN=[N+]=[N-] | > 200 |
